Measured values taken from ChEMBL document CHEMBL5303300, “EUbOPEN Chemogenomics Library - Multiplex” (2023).
Several values for one entry are separate records, joined by “and”; a condition that tells them apart may be missing. Identical values can stand only once.

System: Fibroblast
Assay: Multiplex assay against human fibroblast
Assay type: toxicity, cell-based
Conditions: number of replicates 2
Method in brief: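 Compound was added to live cells that had been stained at seeding with Hoechst33342, BioTracker Green Microtubule Cytoskeleton Dye, MitoTracker Red and Annexin V Alexa Fluor 680, and imaging followed on a CQ1 microscope at 37°C and 5% CO2. CellPathfinder machine-learning gating divided cells into Hoechst high-intensity objects or normal cells, normal cells into healthy, pyknosed or fragmented nuclei, and pyknosed cells into mitotic or apoptotic. Tubulin, mitochondrial-mass and membrane-permeability phenotypes are per cents of healthy-nucleus cells.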

[1] = 12 h, 1 µM, compound concentration 1 uM
[2] = 12 h, 10 µM, compound concentration 10 uM
[3] = 24 h, 1 µM, compound concentration 1 uM
[4] = 24 h, 10 µM, compound concentration 10 uM
[5] = 48 h, 1 µM, compound concentration 1 uM
[6] = 48 h, 10 µM, compound concentration 10 uM

Cn1cc(-c2ccc(-c3cncc(Cl)c3N3CCC4(CCNC4=O)CC3)cc2)cn1
Population Apoptotic (%) [1]: 34% and 44% | Population Fragmented Nuclei (%) [1]: 3% and 11% | Population Healthy Nuclei (%) [1]: 66% and 70% | Population Hoechst High Intensity Objects (%) [1]: 0% | Population Membrane Permeable-Phenotype (%) [1]: 9% and 5% | Population Mitochondria Different-Phenotype (%) [1]: 0% and 2% | Population Mitotic Cells (%) [1]: 66% and 55% | Population Normal (%) [1]: 100% | Population Pyknosed Nuclei (%) [1]: 30% and 18% | Population Tubulin-Different-Phenotype (%) [1]: 22% and 16% | Total Cell Count [1]: 162 and 230 | Population Apoptotic (%) [2]: 25% and 39% | Population Fragmented Nuclei (%) [2]: 14% and 11% | Population Healthy Nuclei (%) [2]: 67% and 71% | Population Hoechst High Intensity Objects (%) [2]: 0% | Population Membrane Permeable-Phenotype (%) [2]: 18% and 13% | Population Mitochondria Different-Phenotype (%) [2]: 3% and 4% | Population Mitotic Cells (%) [2]: 74% and 60% | Population Normal (%) [2]: 100% | Population Pyknosed Nuclei (%) [2]: 17% and 16% | Population Tubulin-Different-Phenotype (%) [2]: 84% and 65% | Total Cell Count [2]: 196 and 203 | Population Apoptotic (%) [3]: 45% and 50% | Population Fragmented Nuclei (%) [3]: 7% and 13% | Population Healthy Nuclei (%) [3]: 38% and 57% | Population Hoechst High Intensity Objects (%) [3]: 0% | Population Membrane Permeable-Phenotype (%) [3]: 21% and 8% | Population Mitochondria Different-Phenotype (%) [3]: 3% and 2% | Population Mitotic Cells (%) [3]: 54% and 49% | Population Normal (%) [3]: 99% | Population Pyknosed Nuclei (%) [3]: 53% and 28% | Population Tubulin-Different-Phenotype (%) [3]: 41% and 21% | Total Cell Count [3]: 157 and 229 | Population Apoptotic (%) [4]: 44% and 56% | Population Fragmented Nuclei (%) [4]: 24% and 22% | Population Healthy Nuclei (%) [4]: 62% and 64% | Population Hoechst High Intensity Objects (%) [4]: 0% | Population Membrane Permeable-Phenotype (%) [4]: 15% and 7% | Population Mitochondria Different-Phenotype (%) [4]: 8% and 7% | Population Mitotic Cells (%) [4]: 55% and 43% | Population Normal (%) [4]: 99% and 100% | Population Pyknosed Nuclei (%) [4]: 13% and 12% | Population Tubulin-Different-Phenotype (%) [4]: 82% and 73% | Total Cell Count [4]: 204 and 232 | Population Apoptotic (%) [5]: 69% and 58% | Population Fragmented Nuclei (%) [5]: 8% and 20% | Population Healthy Nuclei (%) [5]: 50% and 57% | Population Hoechst High Intensity Objects (%) [5]: 0% and 1% | Population Mitochondria Different-Phenotype (%) [5]: 1% and 2% | Population Mitotic Cells (%) [5]: 30% and 41% | Population Normal (%) [5]: 99% and 98% | Population Pyknosed Nuclei (%) [5]: 40% and 22% | Population Tubulin-Different-Phenotype (%) [5]: 47% and 22% | Total Cell Count [5]: 154 and 211 | Population Apoptotic (%) [6]: 66% and 69% | Population Fragmented Nuclei (%) [6]: 19% and 22% | Population Healthy Nuclei (%) [6]: 67% and 66% | Population Hoechst High Intensity Objects (%) [6]: 0% | Population Membrane Permeable-Phenotype (%) [6]: 9% and 2% | Population Mitochondria Different-Phenotype (%) [6]: 11% | Population Mitotic Cells (%) [6]: 33% and 30% | Population Normal (%) [6]: 99% | Population Pyknosed Nuclei (%) [6]: 12% and 10% | Population Tubulin-Different-Phenotype (%) [6]: 66% and 68% | Total Cell Count [6]: 210 and 211

C=CC(=O)Nc1cccc(C)c1Nc1ncc2cc(-c3c(Cl)c(OC)cc(OC)c3Cl)ccc2n1
Population Apoptotic (%) [1]: 30% and 35% | Population Fragmented Nuclei (%) [1]: 11% and 9% | Population Healthy Nuclei (%) [1]: 73% and 66% | Population Hoechst High Intensity Objects (%) [1]: 0% | Population Membrane Permeable-Phenotype (%) [1]: 4% | Population Mitochondria Different-Phenotype (%) [1]: 0% and 1% | Population Mitotic Cells (%) [1]: 69% and 64% | Population Normal (%) [1]: 100% and 99% | Population Pyknosed Nuclei (%) [1]: 14% and 23% | Population Tubulin-Different-Phenotype (%) [1]: 12% and 9% | Total Cell Count [1]: 248 and 242 | Population Apoptotic (%) [2]: 60% and 47% | Population Fragmented Nuclei (%) [2]: 35% and 15% | Population Healthy Nuclei (%) [2]: 40% and 60% | Population Membrane Permeable-Phenotype (%) [2]: 0% and 8% | Population Mitochondria Different-Phenotype (%) [2]: 1% and 4% | Population Mitotic Cells (%) [2]: 40% and 52% | Population Normal (%) [2]: 71% and 100% | Population Pyknosed Nuclei (%) [2]: 24% and 23% | Population Tubulin-Different-Phenotype (%) [2]: 17% and 21% | Total Cell Count [2]: 202 and 201 | Population Apoptotic (%) [3]: 48% and 60% | Population Fragmented Nuclei (%) [3]: 10% and 9% | Population Healthy Nuclei (%) [3]: 71% | Population Hoechst High Intensity Objects (%) [3]: 0% | Population Membrane Permeable-Phenotype (%) [3]: 3% and 5% | Population Mitochondria Different-Phenotype (%) [3]: 1% | Population Mitotic Cells (%) [3]: 51% and 40% | Population Normal (%) [3]: 99% | Population Pyknosed Nuclei (%) [3]: 17% and 19% | Population Tubulin-Different-Phenotype (%) [3]: 8% and 9% | Total Cell Count [3]: 245 and 232 | Population Apoptotic (%) [4]: 71% and 63% | Population Fragmented Nuclei (%) [4]: 38% and 17% | Population Healthy Nuclei (%) [4]: 41% and 63% | Population Membrane Permeable-Phenotype (%) [4]: 0% and 1% | Population Mitochondria Different-Phenotype (%) [4]: 0% and 9% | Population Mitotic Cells (%) [4]: 28% and 36% | Population Normal (%) [4]: 60% and 100% | Population Pyknosed Nuclei (%) [4]: 20% and 19% | Population Tubulin-Different-Phenotype (%) [4]: 7% and 20% | Total Cell Count [4]: 283 and 188 | Population Apoptotic (%) [5]: 61% and 67% | Population Fragmented Nuclei (%) [5]: 12% | Population Healthy Nuclei (%) [5]: 73% | Population Hoechst High Intensity Objects (%) [5]: 0% | Population Membrane Permeable-Phenotype (%) [5]: 3% and 5% | Population Mitochondria Different-Phenotype (%) [5]: 1% and 0% | Population Mitotic Cells (%) [5]: 38% and 32% | Population Normal (%) [5]: 100% | Population Pyknosed Nuclei (%) [5]: 13% and 14% | Population Tubulin-Different-Phenotype (%) [5]: 6% and 14% | Total Cell Count [5]: 243 and 214 | Population Apoptotic (%) [6]: 83% | Population Fragmented Nuclei (%) [6]: 40% and 15% | Population Healthy Nuclei (%) [6]: 40% and 71% | Population Membrane Permeable-Phenotype (%) [6]: 1% and 4% | Population Mitochondria Different-Phenotype (%) [6]: 4% | Population Mitotic Cells (%) [6]: 16% | Population Normal (%) [6]: 52% and 100% | Population Pyknosed Nuclei (%) [6]: 18% and 12% | Population Tubulin-Different-Phenotype (%) [6]: 10% and 11% | Total Cell Count [6]: 309 and 189

COC(=O)Nc1nc2c(s1)-c1c(c(-c3cccnc3)nn1-c1ccc(C3(N(C)C)CC3)cc1)CC2.Cl.Cl
Population Apoptotic (%) [1]: 38% and 45% | Population Fragmented Nuclei (%) [1]: 50% and 26% | Population Healthy Nuclei (%) [1]: 40% and 52% | Population Hoechst High Intensity Objects (%) [1]: 0% | Population Membrane Permeable-Phenotype (%) [1]: 5% and 6% | Population Mitochondria Different-Phenotype (%) [1]: 0% | Population Mitotic Cells (%) [1]: 61% and 54% | Population Normal (%) [1]: 99% and 100% | Population Pyknosed Nuclei (%) [1]: 9% and 21% | Population Tubulin-Different-Phenotype (%) [1]: 29% and 31% | Total Cell Count [1]: 378 and 219 | Population Apoptotic (%) [2]: 62% and 41% | Population Fragmented Nuclei (%) [2]: 31% and 34% | Population Healthy Nuclei (%) [2]: 55% and 57% | Population Hoechst High Intensity Objects (%) [2]: 0% | Population Membrane Permeable-Phenotype (%) [2]: 13% and 11% | Population Mitochondria Different-Phenotype (%) [2]: 2% and 4% | Population Mitotic Cells (%) [2]: 37% and 58% | Population Normal (%) [2]: 100% and 99% | Population Pyknosed Nuclei (%) [2]: 12% and 8% | Population Tubulin-Different-Phenotype (%) [2]: 63% and 52% | Total Cell Count [2]: 218 and 427 | Population Apoptotic (%) [3]: 60% and 87% | Population Fragmented Nuclei (%) [3]: 50% and 24% | Population Healthy Nuclei (%) [3]: 42% and 60% | Population Hoechst High Intensity Objects (%) [3]: 0% | Population Membrane Permeable-Phenotype (%) [3]: 4% | Population Mitochondria Different-Phenotype (%) [3]: 2% and 3% | Population Normal (%) [3]: 99% and 100% | Population Pyknosed Nuclei (%) [3]: 6% and 15% | Population Tubulin-Different-Phenotype (%) [3]: 20% and 31% | Total Cell Count [3]: 350 and 202 | Population Apoptotic (%) [4]: 65% and 52% | Population Fragmented Nuclei (%) [4]: 34% and 36% | Population Healthy Nuclei (%) [4]: 55% and 57% | Population Hoechst High Intensity Objects (%) [4]: 0% | Population Membrane Permeable-Phenotype (%) [4]: 11% and 5% | Population Mitochondria Different-Phenotype (%) [4]: 4% and 3% | Population Mitotic Cells (%) [4]: 34% and 48% | Population Normal (%) [4]: 100% and 99% | Population Pyknosed Nuclei (%) [4]: 10% and 5% | Population Tubulin-Different-Phenotype (%) [4]: 53% and 44% | Total Cell Count [4]: 225 and 437 | Population Apoptotic (%) [5]: 52% and 74% | Population Fragmented Nuclei (%) [5]: 51% and 29% | Population Healthy Nuclei (%) [5]: 43% and 56% | Population Hoechst High Intensity Objects (%) [5]: 0% | Population Membrane Permeable-Phenotype (%) [5]: 6% and 5% | Population Mitochondria Different-Phenotype (%) [5]: 2% and 0% | Population Mitotic Cells (%) [5]: 47% and 25% | Population Normal (%) [5]: 99% and 100% | Population Pyknosed Nuclei (%) [5]: 5% and 13% | Population Tubulin-Different-Phenotype (%) [5]: 12% and 21% | Total Cell Count [5]: 339 and 195 | Population Apoptotic (%) [6]: 57% and 73% | Population Fragmented Nuclei (%) [6]: 38% and 39% | Population Healthy Nuclei (%) [6]: 58% and 53% | Population Hoechst High Intensity Objects (%) [6]: 0% | Population Membrane Permeable-Phenotype (%) [6]: 3% and 0% | Population Mitochondria Different-Phenotype (%) [6]: 3% and 1% | Population Mitotic Cells (%) [6]: 42% and 26% | Population Normal (%) [6]: 100% and 99% | Population Pyknosed Nuclei (%) [6]: 3% and 6% | Population Tubulin-Different-Phenotype (%) [6]: 42% and 17% | Total Cell Count [6]: 223 and 418
